What was measured:
[1] = biological target: Histamine H2 receptor (Cavia porcellus) (UniProt P47747); assay: Agonist activity at histamine H2 receptor in guinea pig spontaneously beating right atrium assessed as positive chronotropic activity relative to histamine; assay type: functional, tissue-based; details: Cardiac atrium
[2] = biological target: Histamine H1 receptor (Homo sapiens) (UniProt P35367); assay: Antagonist activity at histamine H1 receptor in human U373 MG cells assessed as inhibition of histamine-induced intracellular calcium level preincubated for 15 mins prior to histamine challenge; assay type: functional, cell-based; details: U-373MG ATCC
Sequence of Histamine H1 receptor (Homo sapiens) (P35367 whole entry): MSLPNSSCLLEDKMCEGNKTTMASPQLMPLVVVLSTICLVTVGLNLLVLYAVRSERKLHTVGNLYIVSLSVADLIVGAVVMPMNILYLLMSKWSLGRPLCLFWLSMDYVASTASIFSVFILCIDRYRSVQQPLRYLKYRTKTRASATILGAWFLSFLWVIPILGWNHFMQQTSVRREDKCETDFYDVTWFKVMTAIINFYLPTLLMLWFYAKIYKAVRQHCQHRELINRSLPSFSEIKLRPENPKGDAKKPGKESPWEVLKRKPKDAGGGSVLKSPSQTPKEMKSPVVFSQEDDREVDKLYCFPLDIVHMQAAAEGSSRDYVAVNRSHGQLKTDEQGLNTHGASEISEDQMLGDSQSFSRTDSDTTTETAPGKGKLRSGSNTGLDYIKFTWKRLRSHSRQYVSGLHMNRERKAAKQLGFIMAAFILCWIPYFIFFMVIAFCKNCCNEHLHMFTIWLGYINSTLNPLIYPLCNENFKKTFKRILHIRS
How it was run: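 U373-MG human cells expressing H1R, calcium assay. […] KB was derived from IC50 by the Cheng-Prusoff equation. Values are the mean of two experiments.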

[3] = biological target: Histamine H1 receptor (Cavia porcellus, UniProt P31389); assay: Antagonist activity at histamine H1 receptor in guinea pig ileum assessed as inhibition of histamine-induced […]; assay type: functional, tissue-based; details: for Kb: read-out: pA2 (converted)
Sequence of Histamine H1 receptor (P31389 whole entry): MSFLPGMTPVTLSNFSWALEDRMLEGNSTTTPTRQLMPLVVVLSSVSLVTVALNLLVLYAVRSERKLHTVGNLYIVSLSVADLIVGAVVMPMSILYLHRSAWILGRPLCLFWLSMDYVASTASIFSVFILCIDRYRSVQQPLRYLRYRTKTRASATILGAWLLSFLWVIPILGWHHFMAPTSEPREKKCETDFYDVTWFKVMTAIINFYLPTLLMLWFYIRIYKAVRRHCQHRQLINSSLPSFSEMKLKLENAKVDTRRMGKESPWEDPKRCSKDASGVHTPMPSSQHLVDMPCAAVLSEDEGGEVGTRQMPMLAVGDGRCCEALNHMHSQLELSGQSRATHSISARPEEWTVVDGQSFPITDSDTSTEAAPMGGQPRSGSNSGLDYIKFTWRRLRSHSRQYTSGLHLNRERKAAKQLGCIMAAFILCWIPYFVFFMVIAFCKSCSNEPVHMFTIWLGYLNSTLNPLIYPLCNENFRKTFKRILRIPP

[4] = biological target: Histamine H2 receptor (Cavia porcellus, UniProt P47747); assay: Agonist activity at histamine H2 receptor in guinea pig spontaneously beating right atrium assessed as positive chronotropic activity; assay type: functional, tissue-based, Cardiac atrium
Sequence of Histamine H2 receptor (Cavia porcellus, UniProt P47747) (P47747 whole entry, the tested form may be a part): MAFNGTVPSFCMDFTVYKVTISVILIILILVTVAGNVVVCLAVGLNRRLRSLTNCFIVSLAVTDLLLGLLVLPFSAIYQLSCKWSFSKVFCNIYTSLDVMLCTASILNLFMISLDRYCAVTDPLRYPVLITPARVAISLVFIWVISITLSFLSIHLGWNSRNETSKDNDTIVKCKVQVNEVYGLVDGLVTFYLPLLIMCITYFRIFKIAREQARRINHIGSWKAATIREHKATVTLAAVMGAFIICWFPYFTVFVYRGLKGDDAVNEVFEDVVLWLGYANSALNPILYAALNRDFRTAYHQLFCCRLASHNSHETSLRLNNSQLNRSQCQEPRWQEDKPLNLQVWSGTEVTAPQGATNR

[5] = biological target: Histamine H2 receptor (Homo sapiens, UniProt P25021); assay: Activity at human recombinant histamine H2 receptor-Gsalpha fusion protein expressed in Sf9 cells by steady-state GTPase activity assay relative to histamine
Sequence of Histamine H2 receptor (Homo sapiens, UniProt P25021) (P25021 whole entry, the tested form may be a part): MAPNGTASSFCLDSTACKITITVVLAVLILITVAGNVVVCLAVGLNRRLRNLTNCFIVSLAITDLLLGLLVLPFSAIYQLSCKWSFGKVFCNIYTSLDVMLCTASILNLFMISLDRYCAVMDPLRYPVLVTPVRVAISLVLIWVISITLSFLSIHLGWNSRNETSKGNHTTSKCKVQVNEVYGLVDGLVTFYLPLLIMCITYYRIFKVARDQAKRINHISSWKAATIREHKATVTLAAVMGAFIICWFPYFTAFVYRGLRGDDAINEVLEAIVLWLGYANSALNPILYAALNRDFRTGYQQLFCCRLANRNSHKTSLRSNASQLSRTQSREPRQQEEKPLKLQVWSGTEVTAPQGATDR
How it was run: (§1)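 Membranes from Sf9 insect cells expressing the receptor construct named in each line: hH1R with RGS4, hH2R-GsR or gpH2R-GsR fusion, hH3R with GRi, Gβ1γ2 and RGS4, or hH4R-RGS19 fusion with GRi2 and Gβ1γ2. […] Values are mean ± SEM.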

[6] = biological target: Histamine H2 receptor (Cavia porcellus) (UniProt P47747); assay: Activity at guinea pig recombinant histamine H2 receptor-Gsalpha fusion protein expressed in Sf9 cells by steady-state GTPase activity assay relative to histamine; how it was run: as §1
[7] = biological target: Histamine H1 receptor (Homo sapiens) (UniProt P35367); assay: Activity at human recombinant histamine H1 receptor expressed in Sf9 cells coexpressing RGS4 by steady-state GTPase activity assay relative to histamine; how it was run: as §1
[8] = biological target: Histamine H3 receptor (Homo sapiens, UniProt Q9Y5N1); assay: Activity at human recombinant histamine H3 receptor expressed in Sf9 cells coexpressing Galphai2, G-beta-1-gamma-2 and RGS4 by steady-state GTPase activity assay relative to histamine; how it was run: as §1
Sequence of Histamine H3 receptor (Q9Y5N1 whole entry): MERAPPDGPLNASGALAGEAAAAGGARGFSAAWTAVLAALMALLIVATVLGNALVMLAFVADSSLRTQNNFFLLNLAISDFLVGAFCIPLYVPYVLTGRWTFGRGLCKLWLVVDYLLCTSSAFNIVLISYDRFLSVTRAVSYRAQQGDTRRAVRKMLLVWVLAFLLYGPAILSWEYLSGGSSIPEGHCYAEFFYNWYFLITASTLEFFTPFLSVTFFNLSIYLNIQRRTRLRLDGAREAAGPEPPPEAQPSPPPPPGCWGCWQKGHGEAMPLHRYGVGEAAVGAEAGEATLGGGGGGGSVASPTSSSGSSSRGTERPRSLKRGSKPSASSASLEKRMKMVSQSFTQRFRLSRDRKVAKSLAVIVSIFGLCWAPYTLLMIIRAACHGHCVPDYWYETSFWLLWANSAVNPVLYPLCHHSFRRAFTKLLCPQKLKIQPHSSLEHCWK

[9] = biological target: Histamine H1 receptor (Cavia porcellus) (UniProt P31389); assay: Antagonist activity at histamine H1 receptor in guinea pig ileum assessed as […]
Sequence of Histamine H1 receptor (Cavia porcellus) (P31389 whole entry): as the sequence (P31389 whole entry) above

Sequence of Histamine H2 receptor (Cavia porcellus) (P47747 whole entry, the tested form may be a part): as the sequence (P47747 whole entry, the tested form may be a part) above

Compound	Activity [1] [%]	Emax [1] [%]	Kb [2] [nM]	Kb [3] [nM]	EC50 [4] [nM]	also measured
N=C(NCCCc1c[nH]cn1)NC(=O)CCC1CCCCC1	1610	98	1600			
N=C(NCCCc1c[nH]cn1)NC(=O)CCc1ccccc1	607	97	9200	2140	166	
N=C(NCCCc1c[nH]cn1)NC(=O)CCCc1ccccc1	1780	94	7100	1820	56.2	
NC(=NCCCc1cnc[nH]1)NC(=O)C(c1ccccc1)c1ccccc1					1050	
N=C(NCCCc1c[nH]cn1)NC(=O)CC(c1ccc(F)c(F)c1)c1nccn1Cc1ccccc1 (stereo not drawn)	251	54	2900		398	
NC(=NCCCc1cnc[nH]1)NC(=O)CC(c1ccc(Cl)cc1)c1ccc(Cl)cc1					309	
CC(CC(=O)/N=C(\N)NCCCc1c[nH]cn1)c1ccccc1 (stereo not drawn)	6350	99	3000			Activity [5]: 1800%; Efficacy [5]: 0.87; Activity [6]: 10000%; Efficacy [6]: 1.03; Activity [7]: 1.3%; Efficacy [7]: 0.35; Activity [8]: 1024%; Efficacy [8]: 0.24
CC(CC(=O)NC(N)=NCCCc1cnc[nH]1)c1nccs1 (stereo not drawn)					38.9	
N=C(NCCCc1c[nH]cn1)NC(=O)CCCC1CCCCC1	269	89	1100	741	372	
N=C(NCCCc1c[nH]cn1)NC(=O)CC(c1ccccc1)c1ccc(F)cc1 (stereo not drawn)	1830	95			55	pD'2 [9]: 5.39
CC(C(=O)NC(N)=NCCCc1cnc[nH]1)c1ccccc1 (stereo not drawn)				> 10000	3630	
N=C(NCCCc1c[nH]cn1)NC(=O)CC1CCCCC1	1000	95	4300			
N=C(NCCCc1c[nH]cn1)NC(=O)Cc1ccccc1	546	97	2800			
NC(=NCCCc1cnc[nH]1)NC(=O)CC(c1ccc(F)cc1)c1ccccn1 (stereo not drawn)				3720	33.9	
N=C(NCCCc1c[nH]cn1)NC(=O)CC(c1ccccc1)c1ccc(F)c(F)c1 (stereo not drawn)	1850	81	1200			pD'2 [9]: 6.06
NC(=NCCCc1cnc[nH]1)NC(=O)CC(c1ccc(Br)cc1)c1ccc(Br)cc1					776	
N=C(NCCCc1c[nH]cn1)NC(=O)C1CCCCC1	2090	102	6000			
NC(=NCCC(c1ccc(F)cc1)c1ccccn1)NCCCc1cnc[nH]1 (stereo not drawn) [ARPROMIDINE]					9.77	
N=C(NCCCc1c[nH]cn1)NC(=O)CC(c1ccc(Cl)cc1)c1ccc(Cl)cc1	320	60				
CC(CC(=O)NC(=N)NCCCc1c[nH]cn1)c1ccccn1 (stereo not drawn)	2610	98	7400		38	
N=C(NCCCc1c[nH]cn1)NC(=O)CC(c1ccc(F)c(F)c1)c1ncc[nH]1 (stereo not drawn)	1030	100	6200			
N=C(NCCc1c[nH]cn1)NC(=O)CC(c1ccccc1)c1ccccc1	154	64	8700	9770	646	pD'2 [9]: 4.55
CC(CC(=O)NC(=N)NCCCc1c[nH]cn1)C1CCCCC1 (stereo not drawn)	1470	101	140			

Compound	Activity [1] [%]	Emax [1] [%]	Kb [2] [nM]	Kb [3] [nM]	EC50 [4] [nM]	also measured
N=C(NCCCc1c[nH]cn1)NC(=O)CC(c1ccccc1)c1ccccn1 (stereo not drawn)	1960	97	4900	11200	51.3	
N=C(NCCCc1c[nH]cn1)NC(=O)CC(c1ccc(Br)cc1)c1ccc(Br)cc1	130	60				
NC(=NCCCc1cnc[nH]1)NC(=O)CC(c1ccccc1)c1ccc(F)c(F)c1 (stereo not drawn)					53.7	
N=C(NCCCc1c[nH]cn1)NC(=O)C(c1ccccc1)c1ccccc1	95	69	4000			
N=C(NCCCc1c[nH]cn1)NC(=O)CC(c1ccc(F)cc1)c1ccccn1 (stereo not drawn)	2930	100	5200			
NC(=NCCCc1cnc[nH]1)NC(=O)C1CCCCC1				5130	47.9	
CC(C(=O)NC(N)=NCCCc1cnc[nH]1)C1CCCCC1 (stereo not drawn)				2340	138	
N=C(NCCCc1c[nH]cn1)NC(=O)CCCCc1ccccc1	211	86		562	468	
Cc1[nH]cnc1CSCCNC(=N)NCCCc1c[nH]cn1 [IMPROMIDINE]	5000	100		3390	20	
NC(=NCCCc1cnc[nH]1)NC(=O)Cc1ccccc1				575	182	
NC(=NCCCc1cnc[nH]1)NC(=O)CCC1CCCCC1				6170	61.7	
CC(CC(=O)NC(=N)NCCCc1c[nH]cn1)c1cccs1 (stereo not drawn)	2630	99	2100			Activity [5]: 1160%; Efficacy [5]: 0.97; Activity [6]: 5710%; Efficacy [6]: 1.05; Activity [7]: 1.8%; Activity [8]: 1530%; Efficacy [8]: 0.29
Cc1nc[nH]c1CSCC(=O)NC(N)=NCCCc1cnc[nH]1				4270	30.9	
NC(=NCCCc1cnc[nH]1)NC(=O)CC(c1ccc(F)c(F)c1)c1ncc[nH]1 (stereo not drawn)					97.7	
NC(=NCCCc1cnc[nH]1)NC(=O)CC1CCCCC1				2450	100	
CC(CC(=O)NC(=N)NCCCc1c[nH]cn1)c1nccs1 (stereo not drawn)	2590	91	11100			
CC(C(=O)NC(=N)NCCCc1c[nH]cn1)c1ccccc1 (stereo not drawn)	28	88	8800			
N=C(NCCCc1c[nH]cn1)NC(=O)c1ccccc1	86	89	15800		1170	pA2 [3]: > 5
Cc1[nH]cnc1CSCC(=O)NC(=N)NCCCc1c[nH]cn1	3200	101	8500			
CC(CC(=O)NC(N)=NCCCc1cnc[nH]1)C1CCCCC1 (stereo not drawn)				2190	67.6	
N=C(NCCCc1c[nH]cn1)NC(=O)CC(c1ccc(F)cc1)c1ccc(F)cc1	490	76	1400		204	pD'2 [9]: 5.95
N=C(NCCCc1c[nH]cn1)NCCC(c1ccc(F)cc1)c1ccccn1 (stereo not drawn)	10200	100				
CC(C(=O)NC(=N)NCCCc1c[nH]cn1)C1CCCCC1 (stereo not drawn)	729	86	8800			
